Measured values as given in ChEMBL document CHEMBL1139225, “Metabolism-based identification of a potent thrombin receptor antagonist” (J Med Chem, 2007).
Values after ≈ are worked out from the molar mass of the structure shown.

Tests used:
[1] = AUC (0-6h) in rat after oral administration; assay type: ADME, organism-based; parameters: time < 6 hr, route oral; conditions: plasma
[2] = AUC (0-24h) in Sprague-Dawley rat at 300 mg/kg, po after 1 day; assay type: ADME, organism-based; parameters: time < 24 hr, dose 300 mg/kg, route oral; conditions: plasma
How it was run: (§1)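 Fed male Sprague Dawley rats, four per group, given the compound orally once daily for 10 consecutive days in 0.4% methylcellulose (100 and 300 mg/kg groups). On day 1 and day 10, plasma concentrations of parent and hydroxylated metabolites were measured at 1, 2, 4, 8, 12 and 24 h, giving AUC(0-24 h) and Cmax.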

[3] = Cmax in Sprague-Dawley rat at 300 mg/kg, po after 10 days; assay type: ADME, organism-based; parameters: dose 300 mg/kg, route oral; conditions: in vivo; how it was run: as §1
[4] = Plasma concentration in cynomolgus monkey at 24 hrs; assay type: ADME, organism-based, Macaca fascicularis
How it was run: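 Cynomolgus monkeys were given an oral dose of 3 mg/kg in 0.4% methylcellulose. Plasma was sampled at 6 and 24 h and analysed by LC-MS/MS.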

[5] = Cmax in Sprague-Dawley rat at 300 mg/kg, po after 1 day; assay type: ADME, organism-based; parameters: dose 300 mg/kg, route oral; conditions: in vivo; how it was run: as §1
[6] = biological target: T1, Proteinase-activated receptor 1 (Homo sapiens, UniProt P25116); assay: Displacement of [3H]haTRAP from PAR1 in human platelet membrane; assay type: cell membranes
T1 sequence (P25116 whole entry): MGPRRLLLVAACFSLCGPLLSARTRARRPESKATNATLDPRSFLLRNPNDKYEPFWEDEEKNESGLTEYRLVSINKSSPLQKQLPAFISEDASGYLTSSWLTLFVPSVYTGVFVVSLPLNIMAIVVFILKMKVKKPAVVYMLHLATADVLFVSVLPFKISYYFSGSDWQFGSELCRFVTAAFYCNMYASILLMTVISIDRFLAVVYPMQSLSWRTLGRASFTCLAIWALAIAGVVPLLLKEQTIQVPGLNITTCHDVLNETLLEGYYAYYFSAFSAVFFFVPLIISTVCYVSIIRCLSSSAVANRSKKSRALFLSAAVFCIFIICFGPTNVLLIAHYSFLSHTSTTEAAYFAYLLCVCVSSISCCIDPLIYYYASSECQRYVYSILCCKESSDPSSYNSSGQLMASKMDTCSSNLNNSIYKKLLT

[7] = AUC (0-24h) in Sprague-Dawley rat at 300 mg/kg, po after 10 days; assay type: ADME, organism-based; parameters: time < 24 hr, dose 300 mg/kg, route oral; conditions: plasma; how it was run: as §1
[8] = AUC (0-6h) in rat at 10 mg/kg, po; assay type: ADME, organism-based; parameters: time < 6 hr, dose 10 mg/kg, route oral; conditions: plasma
How it was run: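 Rat oral pharmacokinetics at 10 mg/kg dosed in 20% HPβCD. Plasma exposure was reported as AUC(0-6).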

[9] = Solubility of the compound; assay type: physicochemical
[10] = test system: Rattus norvegicus; assay: Increase in hepatic enzyme CYP2B in Sprague-Dawley rat at 300 mg/kg, po; assay type: functional
How it was run: (§2)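 Ten-day enzyme induction study. Fed male Sprague Dawley rats, four per group, were dosed orally once daily at 100 or 300 mg/kg in 0.4% methylcellulose. Liver/body weight ratio, spectral cytochrome P450, and CYP1A and CYP2B levels were expressed relative to a control group.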

[11] = test system: Rattus norvegicus; assay: Increase in hepatic enzyme CYP1A in Sprague-Dawley rat at 100 mg/kg, po; assay type: functional; how it was run: as §2
[12] = test system: Rattus norvegicus; assay: Increase in liver to body weight ratio in Sprague-Dawley rat at 300 mg/kg, po; assay type: functional; how it was run: as §2
[13] = test system: Rattus norvegicus; assay: Increase in hepatic enzyme CYP2B in Sprague-Dawley rat at 100 mg/kg, po; assay type: functional; how it was run: as §2
[14] = test system: Rattus norvegicus; assay: Increase in liver to body weight ratio in Sprague-Dawley rat at 100 mg/kg, po; assay type: functional; how it was run: as §2
[15] = test system: Rattus norvegicus; assay: Increase in hepatic enzyme CYP1A in Sprague-Dawley rat at 300 mg/kg, po; assay type: functional; how it was run: as §2

With C[C@H]1OC(=O)[C@@H]2C[C@H]3[C@@H](CCC[C@@H]3O)[C@H](/C=C/c3ccc(-c4cccc(C(F)(F)F)c4)cn3)[C@H]12 the AUC(0-t) at 6 h [1] was 5760 ng·h/mL, the AUC(0-t) at 24 h [2] was 49000 ng·h/mL and the Cmax [3] was 79000 ng/mL. For the same compound, the concentration at 24 h [4] was 160 ng/mL, the Cmax [5] was 29000 ng/mL and the IC50 [6] was 41 nM. For the same compound, the AUC at 24 h [7] was 150000 ng·h/mL.

C[C@H]1OC(=O)[C@@H]2C[C@@H]3CC(F)(F)CC[C@H]3[C@H](/C=C/c3ccc(-c4cccc(Cl)c4)cn3)[C@H]12 showed an AUC(0-t) at 6 h [8] of 1200 ng·h/mL, an IC50 [6] of 12 nM and a solubility [9] of 5 µM (≈ 2.29 µg/mL).

Compound C[C@H]1OC(=O)[C@@H]2C[C@@H]3CCCC[C@H]3[C@H](/C=C/c3ccc(-c4cccc(C(F)(F)F)c4)cn3)[C@H]12 has an AUC(0-t) at 24 h [2] of 35000 ng·h/mL, an Activity [10] of 21 and a Cmax [3] of 17000 ng/mL. For the same compound, the Cmax [5] was 29000 ng/mL, the Activity [11] was 1.8 and the Activity [12] was 34%. The Activity [13] was 2.5, the AUC at 24 h [7] was 21000 ng·h/mL and the Activity [14] was 10%. For the same compound, the Activity [15] was 3.6.

In the case of C[C@H]1OC(=O)[C@@H]2C[C@@H]3CC(F)(F)CC[C@H]3[C@H](/C=C/c3ccc(-c4ccccc4F)cn3)[C@H]12, the IC50 [6] is reported as 28 nM.

Work on C[C@H]1OC(=O)[C@@H]2C[C@@H]3CC(F)(F)CC[C@H]3[C@H](/C=C/c3ccc(-c4cccc(C(F)(F)F)c4)cn3)[C@H]12 yielded an AUC(0-t) at 6 h [8] of 1200 ng·h/mL, an IC50 [6] of 37 nM and a solubility [9] of 5 µM (≈ 2.46 µg/mL).

For Cc1ccc(-c2ccc(/C=C/[C@H]3[C@@H]4CC[C@@H](O)C[C@H]4C[C@H]4C(=O)O[C@H](C)[C@@H]34)nc2)cc1, the IC50 [6] was 1370 nM.

Work on C[C@H]1OC(=O)[C@@H]2C[C@@H]3CC[C@H](O)C[C@H]3[C@H](/C=C/c3ccc(-c4cccc(C(F)(F)F)c4)cn3)[C@H]12 yielded an IC50 [6] of 845 nM.

C[C@H]1OC(=O)[C@@H]2C[C@@H]3C[C@H](O)CC[C@H]3[C@H](/C=C/c3ccc(-c4ccc(F)cc4)cn3)[C@H]12 showed an IC50 [6] of 829 nM.

C[C@H]1OC(=O)[C@@H]2C[C@@H]3C[C@H](O)CC[C@H]3[C@H](/C=C/c3ccc(-c4cccc(Cl)c4Cl)cn3)[C@H]12 gave an IC50 [6] of 16.5 nM.

For C[C@H]1OC(=O)[C@@H]2C[C@@H]3CC[C@@H](O)C[C@H]3[C@H](/C=C/c3ccc(-c4cccc(C(F)(F)F)c4)cn3)[C@H]12, the IC50 [6] was 481 nM.

With Cc1cccc(-c2ccc(/C=C/[C@H]3[C@@H]4CC[C@@H](O)C[C@H]4C[C@H]4C(=O)O[C@H](C)[C@@H]34)nc2)c1 the IC50 [6] was 147 nM.

Cc1ccccc1-c1ccc(/C=C/[C@H]2[C@@H]3CC[C@@H](O)C[C@H]3C[C@H]3C(=O)O[C@H](C)[C@@H]23)nc1 gave an IC50 [6] of 70 nM.
